One block for each compound: values may come before it.
Legend:
Format in all cases: protein-complex assay
[1] = biological target: T1, 20S proteasome (Homo sapiens) (UniProt P49721+P20618+P28074+P28062+P28065+P28072+P25786+P25787+P25788+P25789+P28066+P60900+O14818+Q8TAA3+P40306+A5LHX3+P49720+P28070+Q99436); test: (§1) Activation of human 20S proteosome assessed as increase in 7-amino-4-methylcoumarin release at 30 uM using mixture of chymotrypsin-like Suc-LLVY-AMC, trypsin-like Boc-LRR-AMC and caspase-like Z-LLE-AM fluorogenic peptides as substrates preincubated for 15 mins followed by substrate mixture addition and measured for 1 hr by fluorescence assay relative to control; settings: filed as activator, time 75.0 min
How it was run: (§2)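 Purified human 20S proteasome pre-incubated 15 min at 37°C with compound (3, 10 or 30 μM) or DMSO vehicle. Substrate mix then added: Suc-LLVY-AMC, Boc-LRR-AMC and Z-LLE-AMC, 13.3 μM each. AMC fluorescence followed over 1 h. Fold increase in activity calculated against untreated 20S.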

[2] = biological target: T1, 20S proteasome (Homo sapiens); test: Activation of human 20S proteosome assessed as fold increase in proteosome activity at 2.8 uM using caspase-like Z-LLE-AM fluorogenic peptide as substrate by fluorescence assay relative to control; settings: filed as activator
[3] = biological target: T1, 20S proteasome (Homo sapiens); test: as §1, with “3” for “30”; settings: filed as activator, time 75.0 min; how it was run: as §2
[4] = biological target: T1, 20S proteasome (Homo sapiens); test: Activation of human 20S proteosome assessed as concentration required to cause double the proteosome activity using caspase-like Z-LLE-AM fluorogenic peptide as substrate; settings: filed as activator
How it was run: (§3)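 Human 20S proteasome activity measured by AMC fluorescence over time. Each fluorogenic substrate (CT-L Suc-LLVY-AMC, Tryp-L Boc-LRR-AMC, Casp-L Z-LLE-AMC) tested alone and as an equal-amount mixture. Six-point compound titration, 1.25–40 μM, run in triplicate. AC200, the concentration that doubles 20S activity, derived from the concentration-response curves.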

[5] = biological target: T1, 20S proteasome (Homo sapiens); test: Activation of human 20S proteosome assessed as concentration required to cause double the proteosome activity using chymotrypsin-like Suc-LLVY-AMC fluorogenic peptide as substrate; settings: filed as activator; how it was run: as §3
[6] = biological target: T1, 20S proteasome (Homo sapiens); test: Activation of human 20S proteosome assessed as fold increase in proteosome activity at 1.3 uM using mixture of chymotrypsin-like Suc-LLVY-AMC, trypsin-like Boc-LRR-AMC and caspase-like Z-LLE-AM fluorogenic peptides as substrates by fluorescence assay relative to control; settings: filed as activator
[7] = biological target: T1, 20S proteasome (Homo sapiens); test: Activation of human 20S proteosome assessed as concentration required to cause double the proteosome activity using trypsin-like Boc-LRR-AMC fluorogenic peptide as substrate; settings: filed as activator; how it was run: as §3
[8] = biological target: T1, 20S proteasome (Homo sapiens); test: Induction of human 20S proteosome mediated human alpha-synuclein degradation; settings: filed as activator, dose 0.5-10 µM
How it was run: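 Compound pre-incubated with purified human 20S proteasome. Pure human α-synuclein then added and the mix incubated 4 h. Digests resolved and silver stained. α-Synuclein bands quantified using 20S proteasome subunits as loading control, n=3.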

[9] = biological target: T1, 20S proteasome (Homo sapiens); test: Activation of human 20S proteosome assessed as fold increase in proteosome activity at 1.7 uM using trypsin-like Boc-LRR-AMC fluorogenic peptide as substrate by fluorescence assay relative to control; settings: filed as activator
[10] = biological target: T1, 20S proteasome (Homo sapiens); test: Activation of human 20S proteosome assessed as concentration required to cause double the proteosome activity using chymotrypsin-like Suc-LLVY-AMC, trypsin-like Boc-LRR-AMC and caspase-like Z-LLE-AM fluorogenic peptides as substrates; settings: filed as activator; how it was run: as §3
[11] = biological target: T1, 20S proteasome (Homo sapiens); test: Activation of human 20S proteosome assessed as fold increase in proteosome activity at 10.5 uM using chymotrypsin-like Suc-LLVY-AMC fluorogenic peptide as substrate by fluorescence assay relative to control; settings: filed as activator
[12] = biological target: T1, 20S proteasome (Homo sapiens); test: Activation of human 20S proteosome assessed as fold increase in proteosome activity at 5.8 uM using caspase-like Z-LLE-AM fluorogenic peptide as substrate by fluorescence assay relative to control; settings: filed as activator
[13] = biological target: T1, 20S proteasome (Homo sapiens); test: Activation of human 20S proteosome assessed as fold increase in proteosome activity at 2.3 uM using mixture of chymotrypsin-like Suc-LLVY-AMC, trypsin-like Boc-LRR-AMC and caspase-like Z-LLE-AM fluorogenic peptides as substrates by fluorescence assay relative to control; settings: filed as activator
[14] = biological target: T1, 20S proteasome (Homo sapiens); test: Activation of human 20S proteosome assessed as fold increase in proteosome activity at 2.5 uM using trypsin-like Boc-LRR-AMC fluorogenic peptide as substrate by fluorescence assay relative to control; settings: filed as activator
[15] = biological target: T1, 20S proteasome (Homo sapiens); test: Activation of human 20S proteosome assessed as fold increase in proteosome activity at 8.1 uM using chymotrypsin-like Suc-LLVY-AMC fluorogenic peptide as substrate by fluorescence assay relative to control; settings: filed as activator
[16] = biological target: T1, 20S proteasome (Homo sapiens); test: Activation of human 20S proteosome assessed as fold increase in proteosome activity at 12.9 uM using chymotrypsin-like Suc-LLVY-AMC fluorogenic peptide as substrate by fluorescence assay relative to control; settings: filed as activator
[17] = biological target: T1, 20S proteasome (Homo sapiens); test: Activation of human 20S proteosome assessed as fold increase in proteosome activity at 5 uM using trypsin-like Boc-LRR-AMC fluorogenic peptide as substrate by fluorescence assay relative to control; settings: filed as activator
[18] = biological target: T1, 20S proteasome (Homo sapiens); test: Activation of human 20S proteosome assessed as fold increase in proteosome activity at 2 uM using mixture of chymotrypsin-like Suc-LLVY-AMC, trypsin-like Boc-LRR-AMC and caspase-like Z-LLE-AM fluorogenic peptides as substrates by fluorescence assay relative to control; settings: filed as activator
[19] = biological target: T1, 20S proteasome (Homo sapiens); test: Activation of human 20S proteosome assessed as fold increase in proteosome activity at 5.6 uM using caspase-like Z-LLE-AM fluorogenic peptide as substrate by fluorescence assay relative to control; settings: filed as activator

fold change (FC) [1]: 6.9
Compound: COc1ccc2c(c1)N=C(c1ccccc1)N(c1ccccn1)C2c1ccccc1 (configuration not stated)

fold change (FC) [1]: 5.9
Compound: COc1ccc2c(c1)N=C(c1ccccc1)N(c1cccnc1)C2c1ccccc1 (configuration not stated)

fold change (FC) [1]: 2.8
Compound: CCCCCC1=Nc2cc(OC)ccc2C(c2ccccc2)N1Cc1ccccc1 (configuration not stated)

fold change (FC) [1]: 4
Compound: c1ccc(CN2C(c3ccccc3)=Nc3ccccc3C2c2ccccc2)cc1 (configuration not stated)

fold change (FC) [1]: 2.7
Compound: COc1ccc2c(c1)N=C(c1ccccc1)N(CC#N)C2c1ccccc1 (configuration not stated)

fold change (FC) [1]: 8.2
Compound: COc1ccc2c(c1)N=C(c1ccccc1)N(CC1CCCCC1)C2c1ccccc1 (configuration not stated)

fold change (FC) [2]: 10.6 | fold change (FC) [1]: 7 | Activity [3]: > 200% | AC200 [4]: 2.8 µM | AC200 [5]: 10.5 µM | fold change (FC) [6]: 5.5 | AC200 [7]: 1.7 µM | Activity [8]: Dose-dependent effect | fold change (FC) [9]: 8.7 | AC200 [10]: 1.3 µM | fold change (FC) [11]: 3.8
Compound: COc1ccc2c(c1)N=C(c1ccccc1)N(C1CCN(Cc3ccccc3)CC1)C2c1ccccc1 (configuration not stated)

fold change (FC) [1]: 1.6
Compound: CCCCCCN1C(c2ccccc2)=Nc2cc(OC)ccc2C1c1ccccc1 (configuration not stated)

fold change (FC) [1]: 1.6
Compound: COc1ccc2c(c1)N=C(c1ccccc1)N(CC1CCOCC1)C2c1ccccc1 (configuration not stated)

fold change (FC) [1]: 1.8
Compound: COc1ccc2c(c1)N=C(C)N(Cc1ccccc1)C2c1ccccc1 (configuration not stated)

fold change (FC) [1]: 6.7
Compound: COc1ccc2c(c1)N=C(c1ccccc1)N(C1CCCCC1)C2c1ccccc1 (configuration not stated)

fold change (FC) [1]: 2.7
Compound: COc1ccc2c(c1)N=C(C1CC1)N(Cc1ccccc1)C2c1ccccc1 (configuration not stated)

fold change (FC) [12]: 15.3 | fold change (FC) [1]: 9.5 | Activity [3]: > 200% | AC200 [4]: 5.8 µM | fold change (FC) [13]: 11.1 | AC200 [5]: 8.1 µM | fold change (FC) [14]: 15 | AC200 [7]: 2.5 µM | AC200 [10]: 2.3 µM | fold change (FC) [15]: 6.7
Compound: COc1ccc2c(c1)N=C(c1ccccc1)N(c1ccccc1)C2c1ccccc1 (configuration not stated)

fold change (FC) [1]: 1
Compound: COc1ccc2c(c1)N=C(c1ccccc1)N(C1CCN(C)CC1)C2c1ccccc1 (configuration not stated)

fold change (FC) [16]: 5.6 | fold change (FC) [1]: 7.9 | Activity [3]: > 200% | fold change (FC) [17]: 11.7 | fold change (FC) [18]: 10.1 | AC200 [4]: 5.6 µM | AC200 [5]: 12.9 µM | fold change (FC) [19]: 13.4 | AC200 [7]: 5 µM | AC200 [10]: 2 µM
Compound: COc1ccc2c(c1)N=C(c1ccccc1)N(Cc1ccccc1)C2c1ccccc1 (configuration not stated)

fold change (FC) [1]: 8.1
Compound: Cc1ccc2c(c1)N=C(c1ccccc1)N(Cc1ccccc1)C2c1ccccc1 (configuration not stated)

fold change (FC) [1]: 1.2
Compound: COc1ccc2c(c1)N=C(c1ccccc1)N(CC1CCN(C)CC1)C2c1ccccc1 (configuration not stated)

fold change (FC) [1]: 2.3
Compound: COc1ccc2c(c1)N=C(C(C)C)N(Cc1ccccc1)C2c1ccccc1 (configuration not stated)

fold change (FC) [1]: 2
Compound: COc1ccc2c(c1)N=C(c1ccccc1)N(Cc1ccccn1)C2c1ccccc1 (configuration not stated)

fold change (FC) [1]: 2.8
Compound: COc1ccc2c(c1)N=C(c1ccccc1)N(CCc1ccccn1)C2c1ccccc1 (configuration not stated)

fold change (FC) [1]: 2.3
Compound: C=CCN1C(c2ccccc2)=Nc2cc(OC)ccc2C1c1ccccc1 (configuration not stated)

fold change (FC) [1]: 6.5
Compound: COc1ccc2c(c1)N=C(C1CCCCC1)N(Cc1ccccc1)C2c1ccccc1 (configuration not stated)

fold change (FC) [1]: 5.3
Compound: COc1ccc2c(c1)N=C(c1ccccc1)N(c1cccc3cccnc13)C2c1ccccc1 (configuration not stated)

fold change (FC) [1]: 2.8
Compound: CCCCCc1ccc2c(c1)N=C(c1ccccc1)N(Cc1ccccc1)C2c1ccccc1 (configuration not stated)

From ChEMBL document CHEMBL4732168, “Dihydroquinazolines enhance 20S proteasome activity and induce degradation of α-synuclein, an intrinsically disordered protein associated with neurodegeneration” (Bioorg Med Chem Lett, 2021)
